Experimental data from different studies.
Lines come from different studies, so protocols differ.
Cell line: HCT-116
Effect on: cell growth or viability

| SMILES | method | tested at | time | endpoint | result |
| --- | --- | --- | --- | --- | --- |
| COc1nc(NCc2cn(-c3ccc(C(=O)Nc4ccc(C)cc4)cc3)nn2)nc(OC)n1 | MTT | – | 72 h | IC50 | 0.0276 µM |
| C=CC(=O)c1cccnc1Nc1cc(C(F)(F)F)ccc1OCc1ccccc1 | CCK-8 | – | 72 h | GI50 | 8.72 µM |
| COc1nc(NCc2cn(-c3ccc(C(=O)Nc4ccc(C(F)(F)F)cc4)cc3)nn2)nc(OC)n1 | MTT | – | 72 h | IC50 | 0.00141 µM |
| O=C(O)c1ccccc1Nc1cccc(C(F)(F)F)c1 | CCK-8 | – | 72 h | GI50 | > 40 µM |
| COc1ccc(-c2cc(-c3ccc(C)cc3)nc3[nH]c(=O)[nH]c(=O)c23)cc1OC | MTT | – | 48 h | IC50 | 19 µM |
| Cc1nc(Nc2ccc3c(c2)C(C)(C)C(=O)N3)c2ccccc2n1 | MTT | – | – | IC50 | > 50 µM |
| COc1nc(NCc2cn(-c3ccc(C(=O)Nc4ccc(Br)cc4)cc3)nn2)nc(OC)n1 | MTT | – | 72 h | IC50 | 0.0279 µM |
| Cc1nc(Nc2ccc3c(c2)/C(=C/c2ccccc2)C(=O)N3Cc2ccccc2)c2ccccc2n1 | MTT | – | – | IC50 | 3.39 µM |
| COc1ccc(-c2cc(-c3ccc(Br)cc3)c3c(=O)[nH]c(=O)[nH]c3n2)cc1 | MTT | – | 48 h | IC50 | 7.88 µM |
| C=CC(=O)NC1CCN(c2ncc3ncnc(Nc4ccc(Oc5ccc6c(c5)ncn6C)c(C)c4)c3n2)CC1 | – | – | – | EC50 | 2.6 µM |
| COc1ccc(NC(=O)c2ccc(-n3cc(CNc4nc(OC)nc(OC)n4)nn3)cc2)cc1 | MTT | – | 72 h | IC50 | 0.0123 µM |
| Cc1nc(Nc2ccc3c(c2)C(C)(C)C(=O)N3C)c2ccccc2n1 | MTT | – | – | IC50 | > 50 µM |
| Cc1ccc(-c2cc(-c3ccc(Cl)cc3)c3c(=O)n(C)c(=O)n(C)c3n2)cc1 | MTT | – | 48 h | IC50 | 5.87 µM |
| COc1nc(NCc2cn(-c3ccc(NC(=O)c4ccc(C)cc4)cc3)nn2)nc(OC)n1 | MTT | – | 72 h | IC50 | 0.0599 µM |
| C=CC(=O)c1cccnc1Nc1cc(C(F)(F)F)ccc1OC | CCK-8 | – | 72 h | GI50 | 12.3 µM |
| COc1ccc(-c2cc(-c3cccc(Br)c3)c3c(=O)[nH]c(=O)[nH]c3n2)cc1 | MTT | – | 48 h | IC50 | 9.77 µM |
| COc1cc2ncnc(Nc3ccc4c(c3)/C(=C/c3ccccc3)C(=O)N4)c2cc1OC | MTT | – | – | IC50 | 25.7 µM |
| COc1ccc(-c2cc(-c3ccc(Cl)cc3)c3c(=O)n(C)c(=O)n(C)c3n2)cc1 | MTT | – | 48 h | IC50 | 7.54 µM |
| Cc1nc(N(C)c2ccc3c(c2)/C(=C/c2ccccc2Cl)C(=O)N3C)c2ccccc2n1 | MTT | – | – | IC50 | 4.11 µM |
| COc1nc(NCc2cn(-c3ccc(NC(=O)c4ccc(Cl)cc4)cc3)nn2)nc(OC)n1 | MTT | – | 72 h | IC50 | 0.0338 µM |
| COc1ccc(-c2cc(-c3c(OC)cccc3OC)c3c(=O)[nH]c(=O)[nH]c3n2)cc1 | MTT | – | 48 h | IC50 | 29 µM |
| COc1nc(NCc2cn(-c3ccc(C(=O)Nc4ccc(Cl)cc4)cc3)nn2)nc(OC)n1 | MTT | – | 72 h | IC50 | 0.0329 µM |
| Cc1ccc(-c2cc(-c3c(Cl)cccc3Cl)c3c(=O)[nH]c(=O)[nH]c3n2)cc1 | MTT | – | 48 h | IC50 | 28 µM |
| CC(=NNC(=O)COc1ccc2c(C)c(Cc3ccccc3)c(=O)oc2c1C)c1ccc(Br)cc1 | MTT | 0.4 µg/mL | – | viability | 64.3% |
| COc1ccc(-c2cc(-c3ccc(C)cc3)nc3c2c(=O)n(C)c(=O)n3C)cc1OC | MTT | – | 48 h | IC50 | 20.8 µM |
| COc1cc2ncnc(N(C)c3ccc4c(c3)/C(=C/c3cccc(Cl)c3)C(=O)N4C)c2cc1OC | MTT | – | – | IC50 | 7.52 µM |
